Reference: ChEMBL document CHEMBL4257580, “Tanshinone-IIA-Based Analogues of Imidazole Alkaloid Act as Potent Inhibitors To Block Breast Cancer Invasion and Metastasis in Vivo” (J Med Chem, 2018)
The source made the active and inactive calls. The rule behind the calls is not given here.

Key:
HepG2 = experiment: Antiproliferative activity against human HepG2 cells after 72 hrs by MTT assay; format: functional, cell-based; conditions: HepG2, 72 h
Method in brief: (§1)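 A549, HeLa, HepG2 and normal liver L02 cells kept in DMEM with 10% FBS at 37 °C under 5% CO2. Plated at 5×10^3 cells/well for 24 h, then treated with graded concentrations for 72 h. Viability measured by MTT reduction (5 h), formazan dissolved in DMSO and read at 570 nm. Three repeats.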

HeLa = experiment: Antiproliferative activity against human HeLa cells after 72 hrs by MTT assay; format: functional, cell-based; method in brief: as §1
A549 = experiment: Antiproliferative activity against human A549 cells after 72 hrs by MTT assay; format: functional, cell-based; conditions: A549, 72 h; method in brief: as §1
L02 = experiment: Antiproliferative activity against human L02 cells after 72 hrs by MTT assay; format: cell-based; conditions: L02, 72 h; method in brief: as §1
MDA-MB-231 [1] = experiment: Antimigratory activity in human MDA-MB-231 cells up to 72 hrs by wound healing assay; format: functional, cell-based
Method in brief: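 Scratch assay: 1×10^5 cells/well grown to more than 80% confluence and wounded with a pipette tip. Cells then incubated with 0, 3 or 6 μM in serum-free DMEM for 72 h. The same field was imaged repeatedly over 3 days. Migration rate is wound filling, averaged over 10 fields; three independent experiments, mean ± SD.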

MDA-MB-231 [2] = experiment: Antiinvasive activity against human MDA-MB-231 cells assessed as reduction in number of black holes at 6 uM after 24 hrs by FITC-gelatin based confocal microscopy; format: functional, cell-based
Method in brief: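 Coverslips coated with poly-L-lysine, fixed with glutaraldehyde, overlaid with 0.2% FITC-gelatin in PBS/2% sucrose and quenched with sodium borohydride. Cells (2×10^5/well) plated with 0, 3 or 6 μM at 37 °C for 24 h. Gelatin degradation, seen as nonfluorescent dark holes, imaged by laser confocal microscopy; F-actin counterstained with rhodamine-phalloidin.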

MDA-MB-231 [3] = experiment: Antiangiogenesis activity in human MDA-MB-231 cells xenografted in fil1:EGFP transgenic zebrafish sub-intestinal vessels assessed as slowing of the sprout of angiogenesis at 5 uM measured every 24 hrs by fluorescence microscopy; format: functional, cell-based
Method in brief: (§2)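 Tg(fli1:EGFP) embryos at 48 hpf injected with 10–50 nL of DiI-labelled cells (~10^7 cells/mL in serum-free DMEM) into the perivitelline space near the subintestinal vessels. Ten embryos per well kept in 2 mL aquaculture water with 0 or 5 μM for 96 h. Imaged every 24 h by fluorescence microscopy; tumour area and trunk/tail fluorescence quantified, n=10/group, three experiments.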

MDA-MB-231 [4] = experiment: Antiangiogenesis activity in human MDA-MB-231 cells xenografted in fil1:EGFP transgenic zebrafish sub-intestinal vessels assessed as inhibition of cell invasion at 5 uM measured every 24 hrs for 96 hrs by fluorescence microscopy; format: functional, cell-based; method in brief: as §2
Danio rerio = experiment: Toxicity in […] 24 hpf fil1:EGFP transgenic zebrafish embryo assessed as inhibition of normal angiogenesis at 2 to 4 uM after 48 hrs by fluorescence microscopy; format: organism-based; conditions: in vivo
Method in brief: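 Non-xenografted Tg(fli1:EGFP) embryos dechorionated at 24 hpf and incubated with 0, 2 or 4 μM for 48 h, with PTK787 as positive control. Subintestinal vessel formation imaged at 72 hpf by fluorescence microscopy. n=10/group, three independent experiments.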

MDA-MB-231 [5] = experiment: Antimetastasis activity in human MDA-MB-231 cells assessed reduction in FAK protein expression at 5 to 15 uM after 72 hrs by Western blot analysis; format: functional, cell-based
Method in brief: (§3)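 Cells treated with 0, 5, 10 or 15 μM for 72 h. Lysates quantified by BCA, equal protein resolved on 10% tricine SDS-PAGE and transferred to nitrocellulose. Membranes blocked in 5% milk/TBST, then primary antibodies 1:1000 overnight at 4 °C and HRP secondary 1:2000 for 1 h at room temperature. Three independent experiments.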

MDA-MB-231 [6] = experiment: Antimetastasis activity in human MDA-MB-231 cells assessed upregulation of GSKbeta protein expression at 5 to 15 uM after 72 hrs by Western blot analysis; format: functional, cell-based; method in brief: as §3
MDA-MB-231 [7] = experiment: Cell cycle arrest in human MDA-MB-231 cells assessed as accumulation at G2 phase at 10 uM after 72 hrs by propidium iodide staining based flow cytometry (reference value: 8%); format: functional
MDA-MB-231 [8] = experiment: Cell cycle arrest in human MDA-MB-231 cells assessed as accumulation at G1 phase at 15 uM after 72 hrs by propidium iodide staining based flow cytometry (reference value: 49.40%); format: functional
MDA-MB-231 [9] = experiment: Cell cycle arrest in human MDA-MB-231 cells assessed as accumulation at S phase at 15 uM after 72 hrs by propidium iodide staining based flow cytometry (reference value: 42.60%); format: functional
MDA-MB-231 [10] = experiment: Induction of apoptosis in human MDA-MB-231 cells assessed as early apoptotic cells at 5 uM after 72 hrs by annexin-V/propidium iodide double staining based flow cytometry (reference value: 0.02%); format: functional
MDA-MB-231 [11] = experiment: Induction of apoptosis in human MDA-MB-231 cells assessed as early apoptotic cells at 10 uM after 72 hrs by annexin-V/propidium iodide double staining based flow cytometry (reference value: 0.02%); format: functional
MDA-MB-231 [12] = experiment: Induction of apoptosis in human MDA-MB-231 cells assessed as late apoptotic cells at 10 uM after 72 hrs by annexin-V/propidium iodide double staining based flow cytometry (reference value: 0.12%); format: functional
MDA-MB-231 [13] = experiment: Induction of apoptosis in human MDA-MB-231 cells assessed as early apoptotic cells at 15 uM after 72 hrs by annexin-V/propidium iodide double staining based flow cytometry (reference value: 0.02%); format: functional
MDA-MB-231 [14] = experiment: Induction of apoptosis in human MDA-MB-231 cells assessed as late apoptotic cells at 15 uM after 72 hrs by annexin-V/propidium iodide double staining based flow cytometry (reference value: 0.12%); format: functional
MDA-MB-231 [15] = experiment: Cell cycle arrest in human MDA-MB-231 cells assessed as up-regulation of p21 expression at 5 to 15 uM after 72 hrs by Western blot analysis; format: functional, cell-based; method in brief: as §3
MDA-MB-231 [16] = experiment: Cell cycle arrest in human MDA-MB-231 cells assessed as downregulation of cyclin A expression at 5 to 15 uM after 72 hrs by Western blot analysis; format: functional, cell-based; method in brief: as §3
MDA-MB-231 [17] = experiment: Induction of apoptosis in human MDA-MB-231 cells assessed as up-regulation cleaved caspase3 expression at 5 to 15 uM after 72 hrs by Western blot analysis; format: functional, cell-based; method in brief: as §3
MDA-MB-231 [18] = experiment: Induction of DNA damage in human MDA-MB-231 cells assessed as up-regulation of p53 expression at 2 to 15 uM by Western blot analysis; format: functional, cell-based
MDA-MB-231 [19] = experiment: Induction of DNA damage in human MDA-MB-231 cells assessed as down-regulation of AKT expression at 2 to 15 uM by Western blot analysis; format: functional, cell-based
MDA-MB-231 [20] = experiment: Induction of morphological changes in human MDA-MB-231 cells assessed as roughening of cell membrane surface with large and numerous particles at 5 to 20 uM after 72 hrs; format: functional, cell-based
MDA-MB-231 [21] = experiment: Cell cycle arrest in human MDA-MB-231 cells assessed as accumulation at G1 phase at 5 uM after 24 hrs by propidium iodide staining based flow cytometry (reference value: 49.40%)
MDA-MB-231 [22] = experiment: Antimetastasis activity in human MDA-MB-231 cells assessed reduction in stress fibers by measuring F-actin protein expression at 5 to 10 uM after 24 hrs by immunofluorescence based assay

Q: Which results are given for Cc1coc2c3ccc4c(c3c3[nH]c(-c5ccc(O)cc5)nc3c12)CCCC4(C)C?
A: IC50 (HepG2): 21.2 µM; IC50 (HeLa): 39.8 µM; IC50 (A549): 6.9 µM; IC50 (L02): 49.1 µM; Activity (MDA-MB-231 [1]): Dose-dependent effect; Activity (MDA-MB-231 [2]): Active; Activity (MDA-MB-231 [3]): Active; Activity (MDA-MB-231 [4]): Active; Activity (Danio rerio): Non-Toxic; Activity (MDA-MB-231 [5]): Active; Activity (MDA-MB-231 [6]): Active; Activity (MDA-MB-231 [7]): 13.01%; Activity (MDA-MB-231 [8]): 35.37%; Activity (MDA-MB-231 [9]): 54.51%; Activity (MDA-MB-231 [10]): 2.22%; Activity (MDA-MB-231 [11]): 3.87%; Activity (MDA-MB-231 [12]): 0.35%; Activity (MDA-MB-231 [13]): 6.73%; Activity (MDA-MB-231 [14]): 2.73%; Activity (MDA-MB-231 [15]): Active; Activity (MDA-MB-231 [16]): Active; Activity (MDA-MB-231 [17]): Active; Activity (MDA-MB-231 [18]): Active; Activity (MDA-MB-231 [19]): Active; Activity (MDA-MB-231 [20]): Active; Activity (MDA-MB-231 [21]): 42.38%; Activity (MDA-MB-231 [22]): Active
